Measurements reported in ChEMBL document CHEMBL2151038, “Synthesis, characterization and biological evaluation of some novel 2,4-thiazolidinediones as potential cytotoxic, antimicrobial and antihyperglycemic agents” (Bioorg Med Chem Lett, 2012).
≈ marks a conversion by molar mass, not a printed value.

What was measured:
[1] = system: Aspergillus niger; assay: Antifungal activity against Aspergillus niger NCIM 548 after 48 hrs by NCCLS agar well diffusion method; assay type: functional; conditions: NCIM 548, 48 h
Method in brief: (§1)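 Spore suspensions in sterile distilled water adjusted to 10⁶ CFU/mL, 0.1 mL spread on potato-dextrose agar. 6 mm wells received 0.1 mL compound in 1% DMSO (final 16–512 µg/mL). Controls: 1% DMSO and ketoconazole (16 µg/mL). Triplicate plates, 48 h at 28 ± 0.2 °C. MIC = lowest concentration completely inhibiting growth.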

[2] = system: Artemia salina; assay: Cytotoxicity in brine shrimps larvae assessed as mortality after 24 hrs; assay type: functional; conditions: read-out: ED50 (the source's name)
Method in brief: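 Artemia salina nauplii hatched 38 h under constant aeration in sterile brine (sea salt 38 g/L, pH 8.5 with 1 N NaOH). Ten nauplii per vial were exposed to a range of compound concentrations at 37 °C for 24 h under incandescent light, alongside vehicle-treated controls. Survivors were counted, % lethality was taken from mean survivors versus control, and ED50 came from probit analysis.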

[3] = system: Rattus norvegicus; assay: Antihyperglycemic activity in streptozotocin-induced type 2 diabetic Wistar albino rat assessed as reduction in plasma glucose level at 30 mg/kg, po by glucometer; assay type: functional
Method in brief: (§2)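 Wistar albino rats of either sex, 150–200 g, fasted 16 h. Diabetes induced by nicotinamide 150 mg/kg, then STZ 65 mg/kg in citrate buffer pH 4.5. Glucose confirmed after 48 h. Groups of six. Oral dosing as 0.25% sodium CMC suspension at 10, 30 or 50 mg/kg. Rosiglitazone was the reference. Retro-orbital plasma glucose measured by glucometer before dosing and at 1, 2, 4, 6, 8, 12 and 24 h. Results as mean ± SEM, compared by ANOVA, t-test and Dunnett's test.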

[4] = system: Rattus norvegicus; assay: Antihyperglycemic activity in streptozotocin-induced type 2 diabetic Wistar albino rat assessed as reduction in plasma glucose level at 50 mg/kg, po by glucometer; assay type: functional; method in brief: as §2
[5] = system: Candida albicans; assay: Antifungal activity against Candida albicans NCIM 3102 after 48 hrs by NCCLS agar well diffusion method; assay type: functional; conditions: NCIM 3102, 48 h; method in brief: as §1
[6] = system: Pseudomonas aeruginosa; assay: Antibacterial activity against Pseudomonas aeruginosa NCIM 2036 after 24 hrs by NCCLS agar well diffusion method; assay type: functional; conditions: NCIM 2036, 24 h
Method in brief: (§3)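 Nutrient agar seeded with 0.1 mL bacterial suspension (10⁵ CFU/mL in 0.85% saline). 6 mm wells filled with 0.1 mL compound. Plates in triplicate, 37 ± 0.5 °C for 24 h. MIC = lowest concentration giving complete growth inhibition.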

[7] = system: Klebsiella pneumoniae; assay: Antibacterial activity against Klebsiella pneumoniae NCIM 5082 after 24 hrs by NCCLS agar well diffusion method; assay type: functional; conditions: NCIM 5082, 24 h; method in brief: as §3
[8] = system: Staphylococcus aureus; assay: Antibacterial activity against Staphylococcus aureus NCIM 2079 after 24 hrs by NCCLS agar well diffusion method; assay type: functional; conditions: NCIM 2079, 24 h; method in brief: as §3
[9] = system: Bacillus subtilis; assay: Antibacterial activity against Bacillus subtilis NCIM 2063 after 24 hrs by NCCLS agar well diffusion method; assay type: functional; conditions: NCIM 2063, 24 h; method in brief: as §3
[10] = system: Escherichia coli; assay: Antibacterial activity against Escherichia coli NCIM 2065 after 24 hrs by NCCLS agar well diffusion method; assay type: functional; conditions: NCIM 2065, 24 h; method in brief: as §3
[11] = Toxicity in mouse assessed as changes in vital functions; assay type: organism-based; conditions: in vivo
[12] = system: Aspergillus oryzae; assay: Antifungal activity against Aspergillus oryzae NCIM 643 after 48 hrs by NCCLS agar well diffusion method; assay type: functional; conditions: NCIM 643, 48 h; method in brief: as §1
[13] = system: Rattus norvegicus; assay: Antihyperglycemic activity in streptozotocin-induced type 2 diabetic Wistar albino rat assessed as reduction in plasma glucose level at 10 mg/kg, po by glucometer; assay type: functional; method in brief: as §2
[14] = system: Micrococcus luteus; assay: Antibacterial activity against Micrococcus luteus NCIM 2155 after 24 hrs by NCCLS agar well diffusion method; assay type: functional; conditions: NCIM 2155, 24 h; method in brief: as §3
[15] = system: Rattus norvegicus; assay: Antihyperglycemic activity in po dosed streptozotocin-induced type 2 diabetic Wistar albino rat assessed as reduction in plasma glucose level by glucometer; assay type: functional, organism-based; method in brief: as §2
[16] = system: Penicillium chrysogenum; assay: Antifungal activity against Penicillium chrysogenum NCIM 738 after 48 hrs by NCCLS agar well diffusion method; assay type: functional; conditions: NCIM 738, 48 h; method in brief: as §1
[17] = system: Bacillus pumilus; assay: Antibacterial activity against Bacillus pumilus NCIM 2327 after 24 hrs by NCCLS agar well diffusion method; assay type: functional; conditions: NCIM 2327, 24 h; method in brief: as §3
[18] = system: Proteus vulgaris; assay: Antibacterial activity against Proteus vulgaris NCIM 2813 after 24 hrs by NCCLS agar well diffusion method; assay type: functional; conditions: NCIM 2813, 24 h; method in brief: as §3

Compound	MIC [1] [mg/L]	EC50 [2] [mg/L]	Activity [3] [mg/dL]	Activity [4] [mg/dL]	MIC [5] [mg/L]	MIC [6] [mg/L]	MIC [7] [mg/L]	MIC [8] [mg/L]	MIC [9] [mg/L]	MIC [10] [mg/L]	MTD [11] [mg/kg]	MIC [12] [mg/L]	Activity [13] [mg/dL]	MIC [14] [mg/L]	Activity [15]	MIC [16] [mg/L]	MIC [17] [mg/L]	MIC [18] [mg/L]
O=C1NC(=O)/C(=C/c2ccc(/C=C/C(=O)c3ccccn3)cc2)S1	64 (≈ 190 µM)	30.3 (≈ 90 µM)	34.68	43.72	64 (≈ 190 µM)	128 (≈ 381 µM)	64 (≈ 190 µM)	64 (≈ 190 µM)	128 (≈ 381 µM)	64 (≈ 190 µM)	2000	64 (≈ 190 µM)	22.78	32 (≈ 95.1 µM)	Dose-dependent effect	128 (≈ 381 µM)	64 (≈ 190 µM)	64 (≈ 190 µM)
Cc1ccc(C(=O)/C=C/c2ccc(/C=C3\SC(=O)NC3=O)cc2)cc1	256 (≈ 733 µM)	19.7 (≈ 56.3 µM)	21.81	28.72	256 (≈ 733 µM)	32 (≈ 91.6 µM)	64 (≈ 183 µM)	32 (≈ 91.6 µM)	32 (≈ 91.6 µM)	32 (≈ 91.6 µM)	2000	64 (≈ 183 µM)	17.66	64 (≈ 183 µM)	Dose-dependent effect	64 (≈ 183 µM)	32 (≈ 91.6 µM)	64 (≈ 183 µM)
O=C1NC(=O)/C(=C/c2ccc(/C=C/C(=O)c3cccc(Cl)c3)cc2)S1	64 (≈ 173 µM)	24.8 (≈ 67.1 µM)	15.42	21.83	128 (≈ 346 µM)	32 (≈ 86.5 µM)	64 (≈ 173 µM)	64 (≈ 173 µM)	64 (≈ 173 µM)	64 (≈ 173 µM)	2000	64 (≈ 173 µM)	11.71	64 (≈ 173 µM)	Dose-dependent effect	64 (≈ 173 µM)	64 (≈ 173 µM)	32 (≈ 86.5 µM)
COc1cccc(C(=O)/C=C/c2ccc(/C=C3\SC(=O)NC3=O)cc2)c1	64 (≈ 175 µM)	18.7 (≈ 51.2 µM)	28.73	34.61	128 (≈ 350 µM)	128 (≈ 350 µM)	128 (≈ 350 µM)	128 (≈ 350 µM)	128 (≈ 350 µM)	128 (≈ 350 µM)	2000	256 (≈ 701 µM)	16.41	256 (≈ 701 µM)	Dose-dependent effect	256 (≈ 701 µM)	128 (≈ 350 µM)	256 (≈ 701 µM)
O=C1NC(=O)/C(=C/c2ccc(/C=C/C(=O)c3ccc([N+](=O)[O-])cc3)cc2)S1	512 (≈ 1350 µM)	49.3 (≈ 130 µM)	16.74	22.73	256 (≈ 673 µM)	256 (≈ 673 µM)	512 (≈ 1350 µM)	512 (≈ 1350 µM)	256 (≈ 673 µM)	512 (≈ 1350 µM)	2000	512 (≈ 1350 µM)	13.63	512 (≈ 1350 µM)	Dose-dependent effect	256 (≈ 673 µM)	512 (≈ 1350 µM)	512 (≈ 1350 µM)
COc1ccc(C(=O)/C=C/c2ccc(/C=C3\SC(=O)NC3=O)cc2)cc1	128 (≈ 350 µM)	16.2 (≈ 44.4 µM)	37.04	48.71	128 (≈ 350 µM)	64 (≈ 175 µM)	64 (≈ 175 µM)	32 (≈ 87.6 µM)	64 (≈ 175 µM)	32 (≈ 87.6 µM)	2000	128 (≈ 350 µM)	33.88	64 (≈ 175 µM)	Dose-dependent effect	128 (≈ 350 µM)	64 (≈ 175 µM)	64 (≈ 175 µM)
Cc1cccc(C(=O)/C=C/c2ccc(/C=C3\SC(=O)NC3=O)cc2)c1O	128 (≈ 350 µM)	33.1 (≈ 90.6 µM)	43.14	49.99	64 (≈ 175 µM)	64 (≈ 175 µM)	64 (≈ 175 µM)	128 (≈ 350 µM)	64 (≈ 175 µM)	64 (≈ 175 µM)	2000	128 (≈ 350 µM)	36.76	512 (≈ 1400 µM)	Dose-dependent effect	256 (≈ 701 µM)	128 (≈ 350 µM)	32 (≈ 87.6 µM)
O=C1NC(=O)/C(=C/c2ccc(/C=C/C(=O)c3cccc(F)c3)cc2)S1	64 (≈ 181 µM)	9.28 (≈ 26.3 µM)	16.87	20.66	64 (≈ 181 µM)	32 (≈ 90.6 µM)	32 (≈ 90.6 µM)	32 (≈ 90.6 µM)	32 (≈ 90.6 µM)	32 (≈ 90.6 µM)	2000	64 (≈ 181 µM)	12.08	64 (≈ 181 µM)	Dose-dependent effect	64 (≈ 181 µM)	32 (≈ 90.6 µM)	64 (≈ 181 µM)
O=C1NC(=O)/C(=C/c2ccc(/C=C/C(=O)c3ccc4c(c3)Cc3ccccc3-4)cc2)S1	256 (≈ 604 µM)	39.7 (≈ 93.6 µM)	44.62	52.81	256 (≈ 604 µM)	128 (≈ 302 µM)	256 (≈ 604 µM)	256 (≈ 604 µM)	256 (≈ 604 µM)	128 (≈ 302 µM)	2000	256 (≈ 604 µM)	39.83	512 (≈ 1210 µM)	Dose-dependent effect	512 (≈ 1210 µM)	256 (≈ 604 µM)	512 (≈ 1210 µM)
O=C1NC(=O)/C(=C/c2ccc(/C=C/C(=O)c3ccc(Cl)cc3)cc2)S1	64 (≈ 173 µM)	12.1 (≈ 32.6 µM)	32.38	36.17	64 (≈ 173 µM)	32 (≈ 86.5 µM)	16 (≈ 43.3 µM)	32 (≈ 86.5 µM)	32 (≈ 86.5 µM)	32 (≈ 86.5 µM)	2000	64 (≈ 173 µM)	26.74	64 (≈ 173 µM)	Dose-dependent effect	64 (≈ 173 µM)	16 (≈ 43.3 µM)	32 (≈ 86.5 µM)
O=C1NC(=O)/C(=C/c2ccc(/C=C/C(=O)c3ccc4ccccc4c3)cc2)S1	512 (≈ 1330 µM)	48.1 (≈ 125 µM)	31.84	36.93	512 (≈ 1330 µM)	512 (≈ 1330 µM)	512 (≈ 1330 µM)	512 (≈ 1330 µM)	512 (≈ 1330 µM)	512 (≈ 1330 µM)	2000	512 (≈ 1330 µM)	23.75	512 (≈ 1330 µM)	Dose-dependent effect	512 (≈ 1330 µM)	512 (≈ 1330 µM)	512 (≈ 1330 µM)
O=C1NC(=O)/C(=C/c2ccc(/C=C/C(=O)c3ccc(O)cc3)cc2)S1	256 (≈ 729 µM)	36.2 (≈ 103 µM)	30.21	37.12	512 (≈ 1460 µM)	512 (≈ 1460 µM)	128 (≈ 364 µM)	128 (≈ 364 µM)	256 (≈ 729 µM)	128 (≈ 364 µM)	2000	256 (≈ 729 µM)	21.83	256 (≈ 729 µM)	Dose-dependent effect	512 (≈ 1460 µM)	128 (≈ 364 µM)	512 (≈ 1460 µM)
